N-glyco inh = blocks N-linked glycosylation in D54 reporter cells. D54 ERlucT glycosylation luciferase reporter, 24 h; percent of 100 nM tunicamycin response. reporter increase, % at 12.5 µM. actives 0.23% (n = 360,000). AID 588692;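 active means mean luciferase reporter signal, scaled so untreated is 0 and the glycosylation-blocking control 100, at or above a set limit in every replicate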;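 further: luciferase carries N-glycosylation sites so blocking glycosylation raises the light; 0% = median of neutral control wells and 100% = median of 100 nM tunicamycin wells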
FN deposit inh = fibronectin deposition inhibition; actives 0.086% (n = 350,000); AH1F fibroblasts, Alexa488-fibronectin deposition fluorescence, overnight; inhibition, % at 12.6 µM;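 active means mean inhibition across replicates of 30% or more, regardless of how many single replicates reach that level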;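 further: positive control wells lacked labelled fibronectin entirely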
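Material: AH1F fibroblasts assembling fluorescent fibronectin matrix; amount: 10000 AH1F cells/well; medium: DMEM, 2% serum; reagent: Alexa488-fibronectin, 24 nM final in well; dosing: single compound dose, delivered by pin transfer; incubation: 1 h adhesion, overnight exposure; detection: fluorescence after three HBSS washes, excitation 485 nm, emission 525 nm; measure: fibronectin deposition inhibition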
RAD52 anneal inh = inhibitors of human RAD52 DNA annealing | recombinant RAD52 DNA annealing, FRET fluorescence | actives 0.46% (n = 360,000) | inhibition, % at 18.7 µM | P43351;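 active means every replicate showing at least 50% inhibition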
NSD2 HMT inh = NSD2 (human) methyltransferase inhibition; actives 0.54% (n = 310,000); NSD2 peptide methylation, AlphaScreen, 120 min; AID 743445; inhibition, % at 12.5 µM; in the data active means inhibition above about 50%
RAD54 inh = blocks human RAD54 Holliday junction branch migration | Q92698 | FAM/BHQ fluorescence | inhibition, % at 10.4 µM | actives 0.14% (n = 360,000) | AID 602329;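 active means mean normalized replicate activity at least 40 and at least half of replicates scoring 40 or more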;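 further: 0% = median of neutral control wells and 100% = median of positive control wells; inhibitors cause a drop in the FAM fluorescence signal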
MLL AF4-AF9 inh = MLL-AF4/AF9 protein interaction inhibition; inhibition, % at 10 µM; actives 0.47% (n = 350,000); AID 651704; AlphaScreen, biotin-AF4 peptide binding to FLAG-AF9;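 active means every replicate reaching a set inhibition limit, whatever the replicate mean, cut at about 25% in these data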;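 further: 0% = plate neutral control median and 100% = total signal loss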
Target sequence (P42568 whole entry, looked up): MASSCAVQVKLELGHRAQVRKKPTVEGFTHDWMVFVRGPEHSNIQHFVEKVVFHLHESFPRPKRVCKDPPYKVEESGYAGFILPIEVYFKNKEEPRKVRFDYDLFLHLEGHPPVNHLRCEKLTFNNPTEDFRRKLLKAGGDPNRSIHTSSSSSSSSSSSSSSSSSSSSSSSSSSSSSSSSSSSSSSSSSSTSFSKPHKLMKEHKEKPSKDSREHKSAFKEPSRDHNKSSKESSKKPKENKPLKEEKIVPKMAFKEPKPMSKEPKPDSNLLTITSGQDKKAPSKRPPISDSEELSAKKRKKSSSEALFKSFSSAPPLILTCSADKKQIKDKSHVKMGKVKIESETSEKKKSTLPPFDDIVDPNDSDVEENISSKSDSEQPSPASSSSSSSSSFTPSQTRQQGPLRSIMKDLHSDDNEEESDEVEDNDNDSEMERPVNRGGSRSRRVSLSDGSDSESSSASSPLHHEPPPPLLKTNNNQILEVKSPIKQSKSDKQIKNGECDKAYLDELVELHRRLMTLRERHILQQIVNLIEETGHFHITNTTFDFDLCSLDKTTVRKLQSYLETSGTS
* hit, by the source's call; i = inactive; x = no result shown. An excerpt weighted towards active compounds, which were near 1.2% of everything screened.

SMILES | N-glyco inh | FN deposit inh | RAD52 anneal inh | NSD2 HMT inh | RAD54 inh | MLL AF4-AF9 inh
Cc1c(CCOC(=O)CC23CC4CC(CC(C)(C4)C2)C3)sc[n+]1CC(=O)c1ccccc1 | 0 | -13 | 62* | 2 | x | 27*
COc1ccc2c3c(n(C)c2c1)[C@H](CO)NCC31CCN(Cc2cc(-c3ccccc3)on2)CC1 | x | -6 | 67* | x | x | 39*
O=C(NC1CCCC1)[C@H]1N[C@H]2c3ccc(-c4cccc(F)c4)c(=O)n3C[C@H]2[C@@H]1CO | x | 2 | 58* | x | x | -1
CCc1cccc(CC)c1NC(=O)/C(C#N)=C/c1ccccc1C(F)(F)F | 69* | 8 | x | -3 | 13 | x
COc1ccc(N/C(N)=N/c2nc(C)cc(C)n2)c(OC)c1 | 1 | 5 | 9 | 0 | x | 1
COc1ccccc1CN(C)C[C@H]1OCc2ccccc2-c2c(n(C)c3ccccc23)C(=O)N([C@H](C)CO)C[C@@H]1C | x | -12 | x | x | x | x
CCN1C(=O)CC(c2ccccc2)N(C2CCCC2)c2nc(Nc3ccc(C(=O)NC4CCN(C)CC4)cc3OC)ncc21 (centres undefined) | 60* | x | x | x | 44 | x
COc1ccc2[nH]c(C(=O)N/N=C/c3ccccc3OC)cc2c1 | 37* | 1 | -7 | 1 | 1 | 2
C[C@@H]1CN([C@@H](C)CO)C(=O)c2cccc(NS(=O)(=O)c3ccccc3)c2O[C@H]1CN(C)Cc1ccccc1 | x | x | 24 | x | 0 | 0
CN(C)CC#Cc1ccc([C@@H]2[C@H]3CN(CC4CC4)CCCCN3[C@H]2CO)cc1 | x | x | 74* | x | -9 | 26*
Cc1cc(C(=O)N/N=C/c2ccco2)c2ccccc2n1 | 10 | 5 | -6 | -1 | x | 6
O=C(C[C@H]1CC[C@H](NC(=O)Nc2ccc3c(c2)OCO3)[C@H](CO)O1)NCc1ccc(Cl)cc1 | x | -10 | 1 | x | 5 | 3
C=CCOC(=O)[C@@H]1[C@H]2C(=O)O[C@H](c3ccccc3)[C@H](c3ccccc3)N2[C@H](c2ccc(OCCOC(=O)[C@@H]3C[C@@H]4C(=O)NCC(=O)N4[C@@H]3c3ccc(O)cc3)cc2)[C@@]12C(=O)Nc1ccc(I)cc12 | x | x | -11 | x | -15 | 0
N#Cc1c(N2CCCC2)nc(N)c2c(N)nc(N3CCCC3)cc12 | 41* | x | x | x | x | x
COc1cccc(CNC(=O)COC(=O)c2ccc(-c3ccc(O)cc3)cc2)c1 | 28* | 5 | -12 | -1 | 1 | -2
CCCCCc1cc(=O)oc2c(C(CCN3CCCCC3)c3ccc(OC)cc3)c(OC)cc(OC)c12 (centres undefined) | -7 | 1 | -122 | x | 1 | 19
O=C(Nc1c(Cl)ccc2nsnc12)c1ccc(Br)o1 | -1 | x | -11 | 0 | x | -1
CC1(C)Cc2c(sc3nnn(CC(=O)Nc4ccccc4)c(=O)c23)CO1 | -2 | 7 | -29 | 4 | -16 | 0
O=C(N[C@H]1CC[C@H](CCn2cc(-c3ccccn3)nn2)O[C@@H]1CO)c1ccccc1 | x | x | -6 | x | -1 | -2
O=C(C[C@H]1CC[C@H]2[C@@H](COC[C@H](O)CN2Cc2cccc(-c3ccncc3)c2)O1)N1CCOCC1 | x | 5 | x | x | 5 | x
NC(=O)CCc1c[nH]c2ccccc12 | 1 | x | x | -3 | -6 | x
C[C@@H]1CN([C@@H](C)CO)C(=O)c2cc(NS(=O)(=O)c3cccs3)ccc2O[C@@H](C)CCCCO[C@@H]1CN(C)C(=O)Nc1ccccc1 | x | 8 | 15 | x | -5 | -2
CCN1C(=O)c2cccc3c(S(=O)(=O)Nc4ccccc4)ccc1c23 | 51* | x | x | -8 | -9 | x
CC(C)Cc1nc2c(nnn2Cc2ccccc2F)c(=O)[nH]1 | -5 | 3 | -63 | -2 | x | 38*
COCC#Cc1cnc2c(c1)C(=O)N([C@@H](C)CO)C[C@H](C)[C@@H](CN(C)C(=O)c1ccc(F)cc1)O2 | x | -1 | -8 | x | 1 | -4
SMILES | N-glyco inh | FN deposit inh | RAD52 anneal inh | NSD2 HMT inh | RAD54 inh | MLL AF4-AF9 inh
CCOC(=O)N1CCN(C(=O)c2cccc(N3C(=O)NC4CC3(C)Oc3ccc(Cl)cc34)c2)CC1 (centres undefined) | 29* | 4 | -6 | 0 | 0 | 0
COc1ccccc1S(=O)(=O)N[C@H]1CC[C@@H](CC(=O)N2CCN(C)CC2)O[C@H]1CO | x | 7 | 1 | x | 4 | -1
CCCN1[C@@H]2c3ccc(-c4ccncc4)c(=O)n3C[C@H]1[C@H](CO)[C@H]2C(=O)N1CCCCC1 | x | x | -2 | x | 4 | -1
CCCOc1ccc(F)cc1-c1cc(C(=O)Nc2ccc(C(C)C)cc2)[nH]n1 | 55* | -7 | 11 | 7 | 7 | -11
Cc1ccccc1S(=O)(=O)N1CCCCN2[C@@H](CO)[C@@H](c3ccc(-c4ccccc4)cc3)[C@@H]2C1 | x | x | -30 | x | -1 | 8
CN(C)/N=C/c1ccc(Sc2ccc([N+](=O)[O-])cc2[N+](=O)[O-])o1 | 27* | 4 | x | 9 | x | x
Nc1ccc2c(c1)C(=O)c1ccccc1-2 | 2 | -11 | 1 | x | 20 | 16
CCOC(=O)N1CCc2cc(OC)c(OC)c3c2c1cc1cc(OC)c(OC)cc13 | 26* | 8 | 24 | 12 | x | 17
COc1ccc(S(=O)(=O)N(C)C[C@@H]2Oc3c(NC(=O)Nc4cccc5ccccc45)cccc3C(=O)N([C@@H](C)CO)C[C@@H]2C)cc1 | x | -3 | -11 | x | 1 | 2
CNc1ccc(/C=C/C(=O)c2cccc3ccccc23)cc1[N+](=O)[O-] | 46* | 2 | -8 | 2 | x | -1
C/C(=N\Nc1ccc([N+](=O)[O-])cc1[N+](=O)[O-])C(C)C(C)C (centres undefined) | -3 | -7 | -16 | 24 | x | 26*
O=C(Cc1ccccc1)N1CC[C@@H]2[C@H]1c1cc(C#Cc3ccccc3)ccc1N[C@@H]2CO | x | 17 | -24 | x | -2 | 4
CCC(=O)NC1=C(Nc2ccc(N)cc2)C(=O)c2ccccc2C1=O | -5 | -4 | 40 | 13 | 1 | 12
O=C(Nc1c(Cl)ccc2nsnc12)c1ccc([N+](=O)[O-])o1 | 46* | 14 | -3 | 11 | 6 | 7
c1ccc(C2=Nc3c(ccc4ccccc34)C(c3ccncc3)=NN2)cc1 | 12 | -13 | -7 | 1 | x | 34*
Nc1c(N(CCC2=CCCCC2)C(=O)COc2ccc(F)cc2)c(=O)[nH]c(=O)n1Cc1ccccc1 | 55* | x | x | 0 | -7 | x
COc1ccc2c3c(n(C)c2c1)[C@H](CO)NCC31CCN(Cc2ccccc2Cl)CC1 | x | 17 | x | x | x | 9
COc1ccccc1C#Cc1cnc2c(c1)C(=O)N([C@@H](C)CO)C[C@H](C)[C@@H](CN(C)C(=O)c1ccc3c(c1)OCO3)O2 | x | -15 | -1 | x | 5 | 5
C=CCN1CCc2c(cc(O)c(O)c2Cl)C(c2ccccc2)C1 (centres undefined) | -3 | -9 | -5 | x | 9 | 52*

Source: PubChem
